Data set [1] is described as follows: Octanol-water partition coefficient, log D of the compound at pH 7.4 by shake flask method. It counts as physicochemical.
In data set [2] the target is T1, Dual specificity mitogen-activated protein kinase kinase 1 (Homo sapiens, UniProt Q02750). The data set can be described thus: Binding affinity to full length biotinylated 6His/Avi-tagged/Tev-fused human MEK1 expressed in Escherichia coli in presence of AMP-PNP by SPR assay. Background: In SPR one partner is held on a chip, and binding of the other changes the refractive index at the surface.
T1 sequence (Q02750 whole entry, the tested form may be a part): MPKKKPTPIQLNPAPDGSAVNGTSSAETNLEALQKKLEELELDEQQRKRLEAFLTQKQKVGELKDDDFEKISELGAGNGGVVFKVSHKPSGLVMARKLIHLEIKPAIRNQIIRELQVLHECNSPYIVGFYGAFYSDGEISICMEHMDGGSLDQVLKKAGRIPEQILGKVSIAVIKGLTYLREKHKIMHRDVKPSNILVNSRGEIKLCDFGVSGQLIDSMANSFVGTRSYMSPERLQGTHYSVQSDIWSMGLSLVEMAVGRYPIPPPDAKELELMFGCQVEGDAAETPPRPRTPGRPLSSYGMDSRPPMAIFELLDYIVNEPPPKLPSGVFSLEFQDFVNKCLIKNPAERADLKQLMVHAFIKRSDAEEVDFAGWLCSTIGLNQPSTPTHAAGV

The target in data set [3] is T1, Dual specificity mitogen-activated protein kinase kinase 1. The data set can be described thus: Binding affinity to full length biotinylated 6His/Avi-tagged/Tev-fused human MEK1 expressed in Escherichia coli in absence of AMP-PNP by SPR assay.
Data set [4] in a line: Intrinsic clearance in human liver microsomes. The data set is classed as ADME, Microsome. The settings on record: read-out: CLH. The essentials:
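Human liver microsomal stability; intrinsic clearance expressed in μL/(min mg).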
For orientation: Microsomes from liver hold many membrane-bound enzymes, among them those of drug oxidation.

A short description of data set [5]: Intrinsic clearance in rat hepatocytes. It counts as ADME, cell-based, Hepatocyte. The essentials:
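Rat hepatocyte stability; intrinsic clearance expressed in μL/(min 1E6) cells.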

A value given as a limit tells only on which side of the number the result lay.

As to `O=C(CC1SCCNC1=O)Nc1ccc(Cl)c(Cl)c1` (stereo not drawn), the logD (usually the decadic logarithm of the distribution of all forms, ionised or not, between an organic phase and buffer at a given pH) in data set [1] stood at 2.3. Also, the Kd – broadly, the equilibrium constant for the complex coming apart – was 65 µM in data set [2] and 87 µM in data set [3]. `O=C(CC1SCCNC1=O)Nc1ccc(F)cc1` (stereo not drawn): in data set [1], the logD worked out at 1.2. With `O=C(CC1SCCNC1=O)Nc1ccc(OC(F)F)cc1` (stereo not drawn), the logD in data set [1] came to 1.5. For the compound `COc1ccc(N(C)C(=O)CC2SCCNC2=O)cc1` (stereo not drawn), the dissociation constant (Kd) in data set [2] was over 1000 µM. As for `O=C(CC1SCCNC1=O)Nc1ccccc1` (stereo not drawn), in data set [1], the logD is 0.8. Same read-out and setting: under `COc1ccc(-c2cccc(=O)[nH]2)cc1` stands 1.4; under `COc1ccc(C2CC(=O)NCCS2)cc1` (stereo not drawn), 1.6; under `CCN(C)c1cc(-c2ccccc2O)nc2nccn12`, 2.9. Turning to `O=C(c1cccnc1)c1cc2ccccc2[nH]1`, the logD in data set [1] worked out at 2.3. The Kd in data set [2] amounted to 65 µM; in data set [3], 59 µM. Take `O=C(CC1SCCNC1=O)Nc1ccc(O)cc1` (stereo not drawn): the logD in data set [1] is 0.1. With `COc1cccc(NC(=O)CC2SCCNC2=O)c1` (stereo not drawn), the logD in data set [1] was 1.

Regarding `CCOc1ccc(NC(=O)CC2SCCNC2=O)cc1` (stereo not drawn), in data set [1], the logD is 1.3. Consider `O=C(CC1SCCNC1=O)Nc1ccc(OC(F)(F)F)cc1` (stereo not drawn), for which the Kd in data set [2] was over 1000 µM. For the compound `O=C(CC1SCCNC1=O)Nc1ccc(Cl)cc1` (stereo not drawn), in data set [1], the logD was found to be 1.8. The Kd in data set [2] is 7.4 µM; in data set [3], 14 µM.

As for `O=C(CC1SCCNC1=O)Nc1ccc2c(c1)OCO2` (stereo not drawn), the logD in data set [1] was 0.9.

For the compound `O=c1[nH]ccc2nc(-c3ccccc3)cn12`, in data set [1], the logD is 2. On the same count and under the same terms, as for `CC(=O)Nc1ccc2c(C(F)(F)F)cc(=O)oc2c1`, the figure is 1.8; as for `COc1ccccc1NC(=O)CC1SCCNC1=O` (stereo not drawn), 0.8. In data set [1], `COc1ccc(NC(=O)CC2SCCNC2=O)cc1` (stereo not drawn) yielded a logD of 0.8. Moreover, the microsomal CLint in data set [4] is 8 µL/min/mg. In addition, in data set [5], the CLH came out at 34 µL/min.

In data set [1], `COc1ccc(NC(=O)CC2SCCNC2=O)cc1F` (stereo not drawn) registered a logD of 1.1.

These data come from ChEMBL document CHEMBL4673407, “Fragment-Based Discovery of Novel Allosteric MEK1 Binders” (ACS Med Chem Lett, 2021).
